Assay outcomes from PubChem.
RGS4 act – RGS4 potentiators or activators, primary screen, cell-based, HEK293 M3R inducible RGS4, calcium flux; carbachol calcium flux Fluo4; stronger effect = lower value; B-score at 10 µM; 310,000 tested, 0.92% active; AID 463111, 2010;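 active = B-score of the integrated calcium signal more than 4 SD below the library mean, with starting fluorescence not abnormally high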;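 also: negative B-score means reduced calcium response which marks RGS4 activation or potentiation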
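Reagent: ECmax carbachol challenge; Test system: M3R-expressing HEK293 line, RGS4 induced by doxycycline; Schedule: overnight RGS4 induction, 30 min dye load 37 °C, 20 min compound RT; Detection: calcium dye Fluo4 fluorescence; Read-out: Agonist-evoked peak-minus-minimum fluorescence over baseline, integrated ratio, B score.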
RGS4 block – RGS4 inhibitors, primary screen, cell-based, HEK293 M3R inducible RGS4, calcium flux. 310,000 tested, 0.45% active. AID 463165, 2010. Regulator of G-protein signaling 4 (Homo sapiens), P49798. Fluo-4 calcium flux; stronger effect = higher value; triggered by carbachol at its EC20. B-score at 10 µM;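 active = B-score, a plate-corrected calcium signal, over three deviations above library mean, with baseline fluorescence within five deviations of library mean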;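 also: RGS4 expression induced by doxycycline in cells with stable M3 receptor; B-score is computed from the integrated fluorescence ratio over baseline after carbachol; higher B-score means a larger calcium signal and so more RGS4 inhibition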
MrgX1 PAM – positive allosteric modulators of MrgX1, primary screen, HEK293 cells, Fluo-4 calcium flux | FDSS; stronger effect = higher value | B-score at 10 µM | 310,000 tested, 0.63% active;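 active = plate-corrected calcium response at least 3 library SD above typical, normal starting fluorescence, not activating the receptor alone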;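 also: compound read alongside a low EC10 to EC30 dose of BAM8-22 agonist; peak minus trough fluorescence over baseline measured at the second addition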
Target sequence (Q96LB2 whole entry, looked up): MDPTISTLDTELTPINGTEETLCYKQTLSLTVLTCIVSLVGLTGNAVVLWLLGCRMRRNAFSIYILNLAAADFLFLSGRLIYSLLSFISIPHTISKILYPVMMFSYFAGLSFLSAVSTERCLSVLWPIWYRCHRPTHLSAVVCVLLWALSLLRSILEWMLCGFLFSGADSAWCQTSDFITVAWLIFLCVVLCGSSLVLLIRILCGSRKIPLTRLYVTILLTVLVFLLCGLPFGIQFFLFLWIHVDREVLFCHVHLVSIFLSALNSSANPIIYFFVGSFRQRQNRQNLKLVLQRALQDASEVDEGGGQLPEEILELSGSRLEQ
MrgX1 ag – agonists of human MrgX1 receptor, primary screen, HEK293 cells, Fluo-4 calcium flux. Mas-related G-protein coupled receptor member X1 (Homo sapiens), Q96LB2. Fluo-4 calcium fluorescence, agonist mode; stronger effect = higher value. B-score at 10 µM. 310,000 tested, 0.44% active. AID 588627, 2011;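 active = calcium response B-score plate-corrected fluorescence ratio at least 3 library SD, with starting fluorescence B-score inside 5 SD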
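Assay system: MrgX1-expressing HEK293 cells / Amount: fifteen thousand cells per well / Doses: test compound in the initial addition of three / Timing: cells plated overnight, dye loaded 0.5 h 37 °C, 0.5 h room temperature / Technique: kinetic calcium dye fluorescence, Fluo-4 NW / Control set: positive and negative controls per plate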
MrgX1 antagonist – antagonists of human MrgX1 receptor, primary screen, HEK293 cells, Fluo-4 calcium flux; BAM8-22 antagonism; stronger effect = lower value; B-score at 10 µM; 310,000 tested, 1.3% active; AID 588676, 2011;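 active = calcium-response B-score plate-corrected more than 3 library SD below zero, starting fluorescence within 5 deviations, no agonist response on first addition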;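 also: peak minus trough fluorescence over baseline after final BAM8-22 challenge near maximal dose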
MrgX1 PAM conf – MrgX1 positive allosteric modulators, duplicate retest, confirmation, HEK293 cells, Fluo-4 calcium flux | AID 602413, 2012 | shares compounds with MrgX1 PAM | activation (ratio percentage), % at 10 µM | Fluo-4 calcium fluorescence, FDSS | 1,200 tested, 13% active;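 active = ratio at least 3 SD above the weak peptide control, stable starting fluorescence, no direct agonism earlier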;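 also: compound followed by low BAM8-22 agonist challenge near EC20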
HEK293 Ca flux – nonspecific calcium signal in parental HEK293, confirmation, counter-screen for MrgX1 antagonist project, parental HEK293 cells, Fluo-4 calcium flux | shares compounds with MrgX1 antagonist | Fluo-4 calcium fluorescence, FDSS | fluorescence ratio F(max-min)/F0 at 10 µM | 4,000 tested, 2% active | AID 624111, 2012;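 active = duplicate-averaged calcium fluorescence ratio at least three times the standard deviation of buffer wells, a nonspecific response in parental cells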
HEK293 Ca counter – calcium response in parental HEK293 cells, primary screen, counter-screen for MrgX1 allosteric activator project, cell-based, Fluo-4 calcium flux, duplicate; shares compounds with MrgX1 antagonist; Fluo-4 fluorescence ratio; stronger effect = higher value; fluorescence ratio F(max-min)/F0 at 10 µM; 4,000 tested, 0.4% active; AID 624114, 2012;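 active = calcium fluorescence ratio, averaged over duplicates, at least 3 SD of the buffer-well ratio, meaning a nonspecific response in receptor-free cells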;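 also: untransfected parental HEK293 lacking MrgX1 used as counterscreen for MrgX1 allosteric activators; fluorescence change taken during the second addition on a kinetic imager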
HEK293 Ca cntr2 – calcium response in parental HEK293 cells, primary screen, counter-screen for MrgX1 agonist project, cell-based, Fluo-4 calcium flux, duplicate, agonist mode; shares compounds with MrgX1 antagonist; Fluo-4 calcium fluorescence (FDSS); stronger effect = higher value; fluorescence ratio F(max-min)/F0 at 10 µM; 4,000 tested, 8.7% active;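 active = calcium fluorescence ratio at least three times the spread of buffer wells, meaning a non-specific response in parental cells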
* hit, by the source's call; i = inactive; . = not tested or not shown. An excerpt weighted towards active compounds, which were near 3.5% of everything screened.

SMILES	RGS4 act	RGS4 block	MrgX1 PAM	MrgX1 ag	MrgX1 antagonist	MrgX1 PAM conf	HEK293 Ca flux	HEK293 Ca counter	HEK293 Ca cntr2
Nc1nc2ccccc2n1CCOc1ccc(Cl)cc1	i	i	6.58*	i	i	i	i	i	i
O=C(N[C@@H](Cc1c[nH]c2ccccc12)C(=O)O)c1ccccc1Cl	i	i	17.4*	i	i	i	i	i	i
COC(=O)c1cccc(C(=O)N2CCC(CO)(Cc3ccccc3Cl)CC2)c1	i	i	9.93*	i	i	i	i	i	i
N#CC1=C(N)Oc2c(ccc3ccccc23)C1c1ccsc1 (configuration not stated)	i	i	13.8*	i	i	i	i	i	i
O=C(Nc1ccccc1F)Oc1cccc(OC(=O)Nc2ccccc2F)c1	i	i	7.53*	i	i	i	i	i	i
CCOC(=O)Cc1csc(NC(=O)c2ccc(Br)o2)n1	i	i	16.5*	i	i	i	i	i	i
CCSc1nc2ccccc2c(=O)n1Cc1ccc(F)cc1	i	i	9.82*	i	i	i	i	i	i
CCOC(=O)c1oc2ccc(CNCCO)c(Cl)c2c1C	i	i	i	i	i	.	.	.	.
CC(=O)Nc1ccc(NC(=O)c2ccccc2CCc2ccccc2)cc1	i	i	15*	i	i	i	i	i	i
Cc1nc2cc3c(cc2c(C)c1C(=O)OC(C)C)OCO3	i	i	7.06*	i	i	i	i	i	i
COC(=O)c1cc(C#N)c(SCc2ccccc2)nc1C	i	i	6.94*	i	i	i	i	i	i
O=c1[nH]c(Nc2ccccc2)cc2ccccc12	i	i	18.9*	i	i	33.8%*	i	i	i
CCOC(=O)[C@H]1[C@H]2COc3ccc(Cl)cc3[C@@H]2N2C(=O)c3ccccc3NC(=O)[C@@]12C	.	.	i	i	i	.	.	.	.
COc1ccc(CNC(=O)COC(=O)CCC2CCCCC2)cc1	i	i	i	i	i	.	.	.	.
O=C(NCCCNC(=O)c1ccc(Cl)cc1Cl)c1cnccn1	i	i	i	i	i	.	.	.	.
COc1ccc(NC(=O)c2ccc(NC(=O)CN(C)CC(=O)Nc3c(C)cccc3C)cc2)cc1	i	i	i	i	i	.	.	.	.
CCOc1ccc(NCc2cccn2-c2nnc(N3CCC(C(=O)NCCCN4CC(C)CC(C)C4)CC3)s2)cc1 (configuration not stated)	i	i	i	i	i	.	.	.	.
